Measurements published in ChEMBL document CHEMBL1212784, “Structure-microbicidal activity relationship of synthetic fragments derived from the antibacterial alpha-helix of human lactoferrin” (2010).
≈ marks a conversion by molar mass, not a printed value. Positions of bridges follow the written chain, without caps; N, C: chain ends. Residues, ends and D or L forms follow the SMILES beside them.

Legend:
[1] = test system: Staphylococcus aureus; experiment: Antimicrobial activity against Staphylococcus aureus 1800 (CCUG 1800) incubation in bactopeptone; assay type: functional
Summary of the method: (§1)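 Microplate killing assay in 1% Bactopeptone (pH 7.0). Log-phase organisms (BHI overnight, 2 h subculture, 37°C, washed), final ~2 × 10^5 cells/ml, with twofold peptide dilutions, 37°C humid chamber 2 h (or 20 h where stated). 5 μl drops plated on blood agar overnight; MMC99 = lowest concentration giving ≥99% inoculum reduction; duplicates.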

[2] = test system: Candida albicans; experiment: Antimicrobial activity against Candida albicans ATCC […] incubation in bactopeptone; assay type: functional; conditions: ATCC 64549; summary of the method: as §1
[3] = Antimicrobial activity against Escherichia coli O6 K5 incubation in bactopeptone; assay type: functional; summary of the method: as §1
[4] = test system: Staphylococcus aureus; experiment: Antimicrobial activity against Staphylococcus aureus 1800 (CCUG 1800) at 62.7 uM within 30 mins; assay type: functional; conditions: in the assay text read “65.4 uM” for “62.7 uM”
Summary of the method: (§2)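 Killing kinetics in Bactopeptone with 62.7 μM or 65.4 μM peptide against ~2 × 10^5 cells/ml; samples taken immediately after mixing and at 5, 10, 30, 60 and 120 min, serially diluted and plated for viable counts; percent of inoculum killed; duplicates.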

[5] = test system: Candida albicans; experiment: Antimicrobial activity against Candida albicans ATCC […] at 65.4 uM within 5 mins; assay type: functional, ATCC 64549; summary of the method: as §2
[6] = test system: Candida albicans; experiment: Antimicrobial activity against Candida albicans ATCC […] at 62.7 uM within 5 mins; assay type: functional, ATCC 64549; summary of the method: as §2
[7] = test system: Staphylococcus aureus; experiment: Antimicrobial activity against Staphylococcus aureus 1800 (CCUG 1800) at 65.4 uM within 10 mins; assay type: functional; conditions: in the assay text read “62.7 uM” for “65.4 uM”; summary of the method: as §2
[8] = test system: Escherichia coli; experiment: Antimicrobial activity against Escherichia coli O14 using in brain heart infusion medium(dil) after 2 hrs at 25 ug/ml; assay type: functional
Summary of the method: (§3)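 Single-concentration screen: log-phase organisms (~2 × 10^5 cells/ml) incubated 2 h at 37°C in diluted BHI (1/100 of 3.4%, pH 6.7 to 6.9) with 25 μg/ml peptide (10 μg/ml for E. coli O6 and C. albicans); viable counts on blood agar; scored as ≥99% killed or not; duplicates.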

[9] = test system: Escherichia coli; experiment: Antimicrobial activity against Escherichia coli O6 using in brain heart infusion medium(dil) after 2 hrs at 10 ug/ml; assay type: functional; summary of the method: as §3
[10] = test system: Staphylococcus aureus; experiment: Antimicrobial activity against Staphylococcus aureus 1800 (CCUG 1800) after 20 hrs incubation in bactopeptone; assay type: functional; summary of the method: as §1
[11] = Antimicrobial activity against Escherichia coli O6 K5 after 2 hrs incubation in bactopeptone; assay type: functional; conditions: K5, 2 h; summary of the method: as §1
[12] = test system: Staphylococcus aureus; experiment: Antimicrobial activity against Staphylococcus aureus 1800 (CCUG 1800) using in brain heart infusion medium(dil) after 2 hrs at 25 ug/ml; assay type: functional; summary of the method: as §3
[13] = test system: Enterococcus faecalis; experiment: Antimicrobial activity against Enterococcus faecalis ATCC 19433 using in brain heart infusion medium(dil) after 2 hrs at 25 ug/ml; assay type: functional; summary of the method: as §3
[14] = test system: Candida albicans; experiment: Antimicrobial activity against Candida albicans ATCC […] using in brain heart infusion medium(dil) after 2 hrs at 10 ug/ml; assay type: functional, ATCC 64549; summary of the method: as §3
[15] = test system: Candida albicans; experiment: Antimicrobial activity against Candida albicans ATCC […] after 2 hrs incubation in bactopeptone; assay type: functional; conditions: ATCC 64549, 2 h; summary of the method: as §1
[16] = test system: Staphylococcus aureus; experiment: Antimicrobial activity against Staphylococcus aureus 1800 (CCUG 1800) after 2 hrs incubation in bactopeptone; assay type: functional; summary of the method: as §1
[17] = test system: Klebsiella pneumoniae; experiment: Antimicrobial activity against Klebsiella pneumoniae CCUG 9997 using in brain heart infusion medium(dil) after 2 hrs at 25 ug/ml; assay type: functional; summary of the method: as §3
[18] = test system: Candida albicans; experiment: Antimicrobial activity against Candida albicans ATCC […] after 20 hrs incubation in bactopeptone; assay type: functional; conditions: ATCC 64549, 20 h; summary of the method: as §1
[19] = test system: Staphylococcus epidermidis; experiment: Antimicrobial activity against Staphylococcus epidermidis CCUG 18000A using in brain heart infusion medium(dil) after 2 hrs at 25 ug/ml; assay type: functional; summary of the method: as §3
[20] = Antimicrobial activity against Escherichia coli O6 K5 after 20 hrs incubation in bactopeptone; assay type: functional; conditions: K5, 20 h; summary of the method: as §1
[21] = test system: Pseudomonas aeruginosa; experiment: Antimicrobial activity against Pseudomonas aeruginosa CCUG 551 using in brain heart infusion medium(dil) after 2 hrs at 25 ug/ml; assay type: functional; summary of the method: as §3

Row | Molecule | MIC99 [1] | MIC99 [2] | MIC99 [3] | Activity [8] | Activity [9] | MIC99 [10] | MIC99 [11] | Activity [12] | Activity [13] | Activity [14] | MIC99 [15] | MIC99 [16] | Activity [17] | MIC99 [18] | Activity [19] | MIC99 [20] | Activity [21] | also measured
1 | CC[C@H](C)[C@H](NC(=O)[C@@H]1CSSC[C@H](NC(=O)[C@H](CCCCN)NC(=O)[C@@H](NC(=O)[C@H](C)NC(=O)[C@H](CCC(=O)O)NC(C)=O)[C@@H](C)O)C(=O)N[C@@H](Cc2ccccc2)C(=O)N[C@@H](CCC(N)=O)C(=O)N[C@@H](Cc2c[nH]c3ccccc23)C(=O)N[C@@H](CCC(N)=O)C(=O)N[C@@H](CCCNC(=N)N)C(=O)N[C@@H](CC(N)=O)C(=O)N[C@@H](CCSC)C(=O)N[C@@H](CCCNC(=N)N)C(=O)N[C@@H](CCCCN)C(=O)N[C@@H](C(C)C)C(=O)N[C@@H](CCCNC(=N)N)C(=O)NCC(=O)N2CCC[C@H]2C(=O)N2CCC[C@H]2C(=O)N[C@@H](C(C)C)C(=O)N[C@@H](CO)C(=O)N1)C(=O)N[C@@H](CCCCN)C(=O)N[C@@H](CCCNC(=N)N)C(N)=O (Ac-EATKCFQWQRNMRKVRGPPVSCIKR-NH2; disulfide 5-22) | 50 µg/mL (≈ 16.3 µM) | 200 µg/mL (≈ 65.4 µM) | 50 µg/mL (≈ 16.3 µM) | – | – | – | – | – | – | – | – | – | – | – | – | – | – | Activity [4]: 80%; Activity [5]: >90%
2 | H-CFAWQRAMRKVR-OH | 50 µg/mL | 25 µg/mL | 25 µg/mL | – | – | – | – | – | – | – | – | – | – | – | – | – | – | Activity [6]: 99%; Activity [7]: 90%
3 | H-CFQWQRNMRKVR-OH | > 100 µg/mL | 50 µg/mL | 100 µg/mL | >=99% | >=99% | > 100 µg/mL | 100 µg/mL | >=99% | >=99% | >=99% | > 200 µg/mL | > 100 µg/mL | <99% | 100 µg/mL | >=99% | 50 µg/mL | >=99% | –
4 | H-KCFQWQRNMRKVR-OH | – | – | – | >=99% | >=99% | 50 µg/mL | 25 µg/mL | >=99% | >=99% | >=99% | 200 µg/mL | 25 µg/mL | >=99% | 50 µg/mL | >=99% | 12 µg/mL | >=99% | –
5 | H-QPEATKCFQWQRNMRKVR-OH | – | – | – | <99% | <99% | – | – | >=99% | >=99% | <99% | – | – | <99% | – | <99% | – | <99% | –
6 | H-QWQRNMRKVR-OH | – | – | – | <99% | <99% | – | – | <99% | <99% | <99% | – | – | <99% | – | <99% | – | <99% | –
7 | H-TKCFQWQRNMRKVR-OH | – | – | – | >=99% | >=99% | 100 µg/mL | 50 µg/mL | >=99% | >=99% | >=99% | > 200 µg/mL | 50 µg/mL | >=99% | 50 µg/mL | >=99% | 25 µg/mL | >=99% | –
